ChEMBL document CHEMBL3120154, “2-[N-Alkyl(R-phenyl)-aminomethyl]-3-phenyl-7-trifluoromethylquinoxalines as anticancer agents inhibitors of folate enzymes” (Eur J Med Chem, 2014)

What was measured:
Assay type in all cases: functional
[1] = system: SR; test: Cytotoxicity against human SR cells at 10^-8 M after 48 hrs by SRB assay; details: read-out: GI
[2] = system: SR; test: Cytotoxicity against human SR cells at 10^-5 M after 48 hrs by SRB assay; details: read-out: GI
[3] = system: MDA-MB-231; test: Cytotoxicity against human MDA-MB-231 cells at 10^-8 M after 48 hrs by SRB assay; details: MDA-MB-231, 48 h, read-out: GI
[4] = system: TK-10; test: Cytotoxicity against human TK10 cells at 10^-8 M after 48 hrs by SRB assay; details: TK-10, 48 h, read-out: GI
[5] = system: A498; test: Cytotoxicity against human A498 cells at 10^-8 M after 48 hrs by SRB assay; details: A498, 48 h, read-out: GI
[6] = system: 786-0; test: Cytotoxicity against human 786-0 cells at 10^-8 M after 48 hrs by SRB assay; details: 786-0, 48 h, read-out: GI
[7] = system: OVCAR-8; test: Cytotoxicity against human OVCAR8 cells at 10^-8 M after 48 hrs by SRB assay; details: OVCAR-8, 48 h, read-out: GI
[8] = system: OVCAR-3; test: Cytotoxicity against human OVCAR3 cells at 10^-8 M after 48 hrs by SRB assay; details: OVCAR-3, 48 h, read-out: GI
[9] = system: IGROV-1; test: Cytotoxicity against human IGROV1 cells at 10^-8 M after 48 hrs by SRB assay; details: IGROV-1, 48 h, read-out: GI
[10] = system: UACC-62; test: Cytotoxicity against human UACC62 cells at 10^-8 M after 48 hrs by SRB assay; details: UACC-62, 48 h, read-out: GI
[11] = Cytotoxicity against human UACC257 cells at 10^-8 M after 48 hrs by SRB assay; details: UACC-257, 48 h, read-out: GI
[12] = system: SK-MEL-28; test: Cytotoxicity against human SK-MEL-28 cells at 10^-8 M after 48 hrs by SRB assay; details: SK-MEL-28, 48 h, read-out: GI
[13] = system: SK-MEL-2; test: Cytotoxicity against human SK-MEL-2 cells at 10^-8 M after 48 hrs by SRB assay; details: SK-MEL-2, 48 h, read-out: GI
[14] = system: LOX IMVI; test: Cytotoxicity against human LOXIMVI cells at 10^-8 M after 48 hrs by SRB assay; details: read-out: GI
[15] = system: SNB-75; test: Cytotoxicity against human SNB75 cells at 10^-8 M after 48 hrs by SRB assay; details: SNB-75, 48 h, read-out: GI
[16] = system: KM12; test: Cytotoxicity against human KM12 cells at 10^-8 M after 48 hrs by SRB assay; details: KM12, 48 h, read-out: GI
[17] = system: COLO 205; test: Cytotoxicity against human COLO205 cells at 10^-8 M after 48 hrs by SRB assay; details: COLO 205, 48 h, read-out: GI
[18] = system: NCI-H322M; test: Cytotoxicity against human NCI-H322M cells at 10^-8 M after 48 hrs by SRB assay; details: read-out: GI
[19] = system: NCI-H23; test: Cytotoxicity against human NCI-H23 cells at 10^-8 M after 48 hrs by SRB assay; details: NCI-H23, 48 h, read-out: GI
[20] = system: HOP-92; test: Cytotoxicity against human HOP92 cells at 10^-8 M after 48 hrs by SRB assay; details: HOP-92, 48 h, read-out: GI
[21] = system: HOP-62; test: Cytotoxicity against human HOP62 cells at 10^-8 M after 48 hrs by SRB assay; details: HOP-62, 48 h, read-out: GI
[22] = system: K562; test: Cytotoxicity against human K562 cells at 10^-8 M after 48 hrs by SRB assay; details: K562, 48 h, read-out: GI
[23] = system: HL-60(TB); test: Cytotoxicity against human HL-60(TB) cells at 10^-8 M after 48 hrs by SRB assay; details: HL-60, 48 h, read-out: GI
Method in brief: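 NCI 60-human-tumour-cell-line screen run over a 5-log dose range (100, 10, 1, 0.1 and 0.01 µM). Cells were exposed to drug for 48 h. Growth was estimated by sulforhodamine B protein staining. Values are percent growth inhibition at each concentration, relative to untreated control cells.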

[24] = system: CCRF-CEM; test: Cytotoxicity against human CCRF-CEM cells at 10^-8 M after 48 hrs by SRB assay; details: read-out: GI
[25] = Cytotoxicity against human Hs578T cells at 10^-7 M after 48 hrs by SRB assay; details: Hs-578T, read-out: GI
[26] = system: 786-0; test: Cytotoxicity against human 786-0 cells at 10^-7 M after 48 hrs by SRB assay; details: 786-0, 48 h, read-out: GI
[27] = system: OVCAR-8; test: Cytotoxicity against human OVCAR8 cells at 10^-7 M after 48 hrs by SRB assay; details: OVCAR-8, 48 h, read-out: GI
[28] = Cytotoxicity against human OVCAR5 cells at 10^-7 M after 48 hrs by SRB assay; details: OVCAR-5, 48 h, read-out: GI
[29] = system: M14; test: Cytotoxicity against human M14 cells at 10^-7 M after 48 hrs by SRB assay; details: M14, 48 h, read-out: GI
[30] = system: SNB-75; test: Cytotoxicity against human SNB75 cells at 10^-7 M after 48 hrs by SRB assay; details: SNB-75, 48 h, read-out: GI
[31] = system: NCI-H522; test: Cytotoxicity against human NCI-H522 cells at 10^-7 M after 48 hrs by SRB assay; details: NCI-H522, 48 h, read-out: GI
[32] = system: HOP-92; test: Cytotoxicity against human HOP92 cells at 10^-7 M after 48 hrs by SRB assay; details: HOP-92, 48 h, read-out: GI
[33] = system: HOP-62; test: Cytotoxicity against human HOP62 cells at 10^-7 M after 48 hrs by SRB assay; details: HOP-62, 48 h, read-out: GI
[34] = system: K562; test: Cytotoxicity against human K562 cells at 10^-6 M after 48 hrs by SRB assay; details: K562, 48 h, read-out: GI
[35] = system: HCC 2998; test: Cytotoxicity against human HCC2998 cells at 10^-5 M after 48 hrs by SRB assay; details: HCC 2998, 48 h, read-out: GI
[36] = system: K562; test: Cytotoxicity against human K562 cells at 10^-5 M after 48 hrs by SRB assay; details: K562, 48 h, read-out: GI

CCN(Cc1nc2cc(C(F)(F)F)ccc2nc1-c1ccccc1)c1ccc(OC)c(OC)c1
25%: inhibition of growth at 0.1 µM [27]
< 40%: inhibition of growth at 0.01 µM [1] | inhibition of growth at 0.01 µM [3] | inhibition of growth at 0.01 µM [4] | inhibition of growth at 0.01 µM [5] | inhibition of growth at 0.01 µM [6] | inhibition of growth at 0.01 µM [8] | inhibition of growth at 0.01 µM [9] | inhibition of growth at 0.01 µM [10] | inhibition of growth at 0.01 µM [12] | inhibition of growth at 0.01 µM [13] | inhibition of growth at 0.01 µM [14] | inhibition of growth at 0.01 µM [15] | inhibition of growth at 0.01 µM [16] | inhibition of growth at 0.01 µM [17] | inhibition of growth at 0.01 µM [18] | inhibition of growth at 0.01 µM [19] | inhibition of growth at 0.01 µM [20] | inhibition of growth at 0.01 µM [21] | inhibition of growth at 0.01 µM [22] | inhibition of growth at 0.01 µM [23] | inhibition of growth at 0.01 µM [24] | inhibition of growth at 0.1 µM [25] | inhibition of growth at 0.1 µM [26] | inhibition of growth at 0.1 µM [28] | inhibition of growth at 0.1 µM [29] | inhibition of growth at 0.1 µM [30] | inhibition of growth at 0.1 µM [31] | inhibition of growth at 0.1 µM [32] | inhibition of growth at 0.1 µM [33] | inhibition of growth at 1 µM [34]
39%: inhibition of growth at 0.01 µM [11]
15%: inhibition of growth at 10 µM [35]
62%: inhibition of growth at 10 µM [36]
11%: inhibition of growth at 0.01 µM [7]
56%: inhibition of growth at 10 µM [2]
